# Many of the other results were omitted from the sample, so hits are more common in it than they were.
# GSK3A inh = inhibitors of human GSK-3 alpha kinase; ADP-Glo luminescence, 60 min; inhibition, % at 10 µM; actives 0.1% (n = 320,000);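 active means more than half of replicates show inhibition above 20%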;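 further: GST-tagged GSK-3 alpha with peptide substrate and 25 µM ATP; 0% = DMSO neutral wells and 100% = GW8510 positive control wells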
# Dyrk1A ADPGlo = Dyrk1A (rat) kinase inhibition. ADP-Glo luminescence, NFATc1 peptide. inhibition, % at 12.5 µM. actives 0.43% (n = 310,000); in the data active means inhibition above about 50%;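 further: plate controls were vehicle with enzyme for no effect and no enzyme for full effect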
# GSK3B inh = inhibitors of human GSK3beta kinase; P49841; GST-GSK3beta kinase, ADP-Glo luminescence, 60 min; hits give low values; activity score (negative = inhibition), % at 10 µM; actives 0.038% (n = 300,000); AID 2097;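 active means more than half of replicate wells score below -50%, meaning over 50% inhibition versus plate controls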;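 further: 0% = median DMSO wells and -100% = median GW8510 positive control wells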
# Target sequence (P49841 whole entry, looked up): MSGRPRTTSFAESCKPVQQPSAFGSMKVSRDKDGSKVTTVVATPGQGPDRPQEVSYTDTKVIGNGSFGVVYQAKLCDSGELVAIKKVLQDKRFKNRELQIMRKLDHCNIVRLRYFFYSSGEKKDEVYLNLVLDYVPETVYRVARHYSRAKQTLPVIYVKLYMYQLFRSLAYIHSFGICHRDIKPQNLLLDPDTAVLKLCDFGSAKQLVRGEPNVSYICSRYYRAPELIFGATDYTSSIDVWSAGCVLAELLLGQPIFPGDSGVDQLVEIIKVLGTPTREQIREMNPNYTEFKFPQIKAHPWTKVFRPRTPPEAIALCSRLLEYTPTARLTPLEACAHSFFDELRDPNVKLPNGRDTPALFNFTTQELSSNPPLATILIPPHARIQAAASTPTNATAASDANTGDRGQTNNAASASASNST
#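 test system = GST-tagged human GSK3beta kinase, cell-free | reagent = 25 µM ATP with peptide substrate | dosing = one dose of 10 µM per compound | schedule = 60 min reaction, RT | detection = luminescent ADP-Glo measurement of ADP formed | control set = DMSO neutral wells and GW8510 at 20 µM as positive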
# STK33 inh = human STK33 kinase inhibition | actives 0.073% (n = 320,000) | Q9BYT3 | inhibition, % at 10 µM | purified STK33, MBP phosphorylation, ADP-Glo luminescence | AID 2661;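 active means inhibition at or above 25%, using the most active replicate where run in duplicate; inactive means inhibition below 25%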
# ADP-Glo artifact = counter-screen for Dyrk1A inhibitors: ADP-Glo luciferase artifacts. shares compounds with Dyrk1A ADPGlo. ADP-Glo luciferase artifact assay, no Dyrk1A, luminescence. AC50, µM (series often up to 12 µM), for inactives: at the top dose activity change, negative = inhibition. 1,300 tested, under 10 active;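 active means fitted half-maximal dose AC50 no more than ten times the top valid tested dose, with luminescence dropping as dose rises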
# * hit, by the source's call; . = no result given.
SMILES,GSK3A inh,Dyrk1A ADPGlo,GSK3B inh,STK33 inh,ADP-Glo artifact
O=C(O)CCC(=O)Nc1ccc(N2CCCCCC2)cc1,-3,53*,4,-1,8%
CCOCCOc1nc2c(c(=O)n(C)c(=O)n2C)n1Cc1ccc(C)cc1,0,60*,-2,0,9%
CC(=O)Oc1ccc2occ(C(=O)c3cccs3)c2c1,43,10,-17,0,.
CN(C)c1cccc(C(=O)NCCCSc2ccccc2)c1,3,1,-15,-1,.
CCCN(C(=S)Nc1ccccc1)C1CCS(=O)(=O)C1 (configuration not stated),-3,-2,0,-1,.
Cc1cc(OCC(O)CNC(C)c2ccccc2)ccc1C(C)C (configuration not stated),8,0,-29,2,.
O=Cc1ccc(Oc2cnccn2)cc1,.,1,2,-2,.
C=CS(=O)(=O)c1c2cc(OC)ccc2nc2ccc(OC)cc12,.,61*,.,.,6%
COC(=O)c1cc2c([nH]c3ccccc32)c(C)n1,.,.,1,.,.
CC(=O)Nc1nc(C)c(-c2csc(Nc3ccc(O)cc3)n2)s1,24,76*,.,13,8%
Cc1ccc(-c2nc(Nc3cccc(O)c3)c3ccccc3n2)cc1,16,64*,0,0,.
O=C(CSC(=S)N1CCCC1)NCC(=O)Nc1ccc(F)c(F)c1,2,-1,-3,0,.
COCCCNc1nc(CC(C)C)nc2c1nnn2Cc1ccccc1,-2,-6,1,-2,.
Cc1ccc(-c2nn[nH]n2)cc1Cl,5,53*,-4,0,8%
COCCn1c(SCC(=O)Nc2ncc(Cl)c(C)c2Cl)nc2ccccc21,-2,1,-2,-1,.
Fc1cccc(Cl)c1CSc1nnc(-c2ccncc2)o1,57*,37,-34,2,.
O=C1c2ccccc2C(=O)c2c(Nc3ccc(CCO)cc3)ccc(O)c21,7,5,-1,4,.
CCN1C=CC(=C2C(=O)c3ccccc3C2=O)C=C1,3,57*,-5,28*,3%
CCC(C)NC(=O)C1CCCN(S(=O)(=O)c2ccc3c(c2)CC(C)N3C(C)=O)C1 (configuration not stated),0,-4,0,-1,.
O=C(Nc1ccc(F)cc1F)c1csc(-c2cccs2)n1,2,.,0,-1,.
CCN(CC(=O)Nc1c(F)cccc1F)C(=O)c1ccc(N2CCCC2=O)cc1,0,-6,3,1,.
COc1ccc2c(c1)CCc1cc(C(=O)O)sc1-2,-7,55*,1,5,7%
O=C(O)CCN1C(=O)c2ccc(Oc3ccc([N+](=O)[O-])cc3)cc2C1=O,1,4,-6,-2,.
O=C1CC(c2ccc(S(=O)(=O)NCc3ccncc3)cc2)CN1 (configuration not stated),1,1,-3,-1,.
CCOc1ccc(NC(=O)C2CCN(C(=O)C3CC(=O)N(c4ccc(C)cc4)C3)CC2)cc1 (configuration not stated),2,-2,-2,-1,.
SMILES,GSK3A inh,Dyrk1A ADPGlo,GSK3B inh,STK33 inh,ADP-Glo artifact
Cn1c2ccccc2c2cc(/C=N/NC(=O)c3cc(O)cc(O)c3)ccc21,-1,7,-1,0,.
COC(=O)c1oc2ccc(OC)cc2c1N,5,70*,-7,1,11%
CC1CCC(C(C)C)C2=C1C(C#N)(C#N)C(C#N)(C#N)C(c1ccccc1)N2 (configuration not stated),34,54*,-16,12,7%
O=C1CC(c2ccc(S(=O)(=O)NC3CC3)cc2)CN1 (configuration not stated),-1,58*,-8,-1,10%
Cc1nc(N)sc1-c1csc(Nc2cccc(C(=O)O)c2)n1,12,25,-2,4,.
CCOC(=O)CSC1=NC(=O)/C(=C/c2ccc(Br)cc2)S1,-3,.,6,0,.
NS(=O)(=O)c1ccc(N=Nc2c(O)c(C(=O)O)cc3ccccc23)cc1,10,54*,-15,5,6%
N#C/C(=N\Nc1ccccc1Cl)C(=O)c1ccccc1,-2,-7,0,0,.
Cc1ccc2ncccc2c1,-4,.,.,0,.
CC1(C)Cc2cccc(C(=O)Nc3ccc(Cl)cc3)c2O1,2,14,1,-1,.
CCOC(=O)Cn1ncc2c3ccccc3n(CC(=O)OCC)c2c1=O,0,4,3,-1,.
COc1ccc(C=C2C(=O)c3ccccc3C2=O)cc1O,8,84*,-2,11,-5%
CCN(CC(=O)Nc1c(F)cccc1F)C(=O)c1ccc(OCc2c(C)noc2C)cc1,-1,-2,.,-1,.
O=C(C1CC(=O)N(C2CCCC2)C1)N1CCN(c2ccc(F)cc2)CC1 (configuration not stated),.,61*,-2,.,9%
Cn1c2ccccc2c2cc(/C=N/NC(=O)c3cc(O)ccc3O)ccc21,-2,61*,-1,-1,9%
CC(=O)Nc1ccc(Nc2cc(C)nc3c(-c4ccccc4)cnn23)cc1,0,55*,.,6,8%
Cc1ccc(C(=O)Nc2ccc3ccccc3n2)cc1,-2,21,3,1,.
COc1ccc(-n2c(C)nc3cc(C(=O)NCc4ccc5c(c4)OCO5)ccc32)cc1,-1,57*,4,-2,9%
CC(=O)O[C@H](COc1c2ccoc2cc2oc(=O)ccc12)C(C)(C)O,-2,68*,.,2,10%
NNc1nccc(Nc2ccccc2C(=O)O)n1,69*,84*,-60*,20,9%
NS(=O)(=O)c1ccc(NC(=O)c2ccc(CNS(=O)(=O)c3cc(C(F)(F)F)ccc3Cl)cc2)cc1,-1,1,2,0,.
COc1ccc(N=Nc2c(C)n[nH]c2C)cc1,7,52*,0,12,9%
COc1ccc(/C=C(/C(=O)c2cccs2)N2C=CC=CC2=C(C#N)C#N)cc1,.,64*,3,.,8%
Nc1nc(Nc2cccc(F)c2)nc(N2CCOCC2)c1[N+](=O)[O-],24,34,-19,5,.
Cc1ccccc1C(=O)Nc1cccc(C(=O)N/N=C/c2cc(Cl)cc([N+](=O)[O-])c2O)c1,0,-2,0,1,.
Oc1ccc2c(c1)oc1cc(O)ccc12,53*,90*,3,12,11%
O=C(OCc1nnc(-c2ccccc2)o1)c1ccc2c(c1)OCO2,-4,3,1,0,.
CCC(Sc1ccc2nnc(-c3ccc(OC)c(OC)c3)n2n1)C(=O)O (configuration not stated),19,2,0,38*,.
CC1CCCCC1NC(=O)CN1CCC(O)(c2ccc(F)cc2)CC1 (configuration not stated),-1,.,4,-1,.
